According to ChEMBL document CHEMBL1127086, “Syntheses and biological evaluations of 3'-deoxy-3'-C-branched-chain-substituted nucleosides” (1993):
The source made the active and inactive calls. The rule behind the calls is not given here.

Assays:
[1] = Tested in vitro for anticancer activity against replication of murine Sarcoma 180 cell line after 72 h incubation; format: functional; conditions: Mus musculus, 180, 72 h; read-out: ED50 (the source's name)
Method in brief: (§1)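 Suspension cultures at 37 °C, 5% CO₂. L1210, P388 and S-180 were grown in Fisher's medium and CCRF-CEM in RPMI 1640, each with 10% horse serum. Exponentially growing cells at 2 × 10⁴ cells/mL were exposed to various concentrations and counted at 24, 48 and 72 h. ED₅₀ for 50% growth inhibition at 72 h was estimated from dose-response curves, ≥2 independent experiments.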

P388 = test: Tested in vitro for anticancer activity against replication of murine leukemia P388 cell line after 72 hr incubation; format: functional; conditions: Mus musculus, P388, 72 h; read-out: ED50 (the source's name); method in brief: as §1
L1210 = test: Tested in vitro for anticancer activity against replication of murine leukemia L1210 cell line after 72 hr incubation; format: functional; conditions: Mus musculus, L1210, 72 h; read-out: ED50 (the source's name); method in brief: as §1
CCRF-CEM = test: Tested in vitro for anticancer activity against replication of human CCRF-CEM lymphoblastic cell line after 72 hr incubation; format: functional; conditions: read-out: ED50 (the source's name); method in brief: as §1
[2] = target: T1, Thymidine kinase, cytosolic (Homo sapiens) (UniProt P04183); test: […] thymidine kinase activity from K562 mammalian cells at 500 uM concentration; format: cell-based
T1 sequence (whole entry): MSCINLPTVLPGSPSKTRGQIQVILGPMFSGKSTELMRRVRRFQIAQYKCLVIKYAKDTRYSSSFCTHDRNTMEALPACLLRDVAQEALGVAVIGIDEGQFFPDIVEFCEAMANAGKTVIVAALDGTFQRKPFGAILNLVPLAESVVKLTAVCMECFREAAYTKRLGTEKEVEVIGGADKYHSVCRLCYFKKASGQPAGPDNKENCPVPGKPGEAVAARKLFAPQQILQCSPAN

[3] = tested on: Thymidine kinase (Human herpesvirus 2); test: Antiviral activity against thymidine kinase from Herpes simplex virus type-2 (333 Strain) infected HeLa (Bu-25-TK-) cells at 500 uM concentration
[4] = tested on: Thymidine kinase (Human herpesvirus 1); test: Antiviral activity against thymidine kinase from Herpes simplex virus type-1 (KOS Strain) infected HeLa (Bu-25-TK-) cells at 500 uM concentration
MT2 [5] = test: Antiviral activity against HIV-1(HTLV-III B) in MT-2 cells; Not active uM concentration; format: functional, cell-based; conditions: Homo sapiens
Method in brief: (§2)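 MT-2 cells, 1 × 10⁴ per well in triplicate wells, infected with HIV-1 (HTLV-III) at MOI 0.5 TCID₅₀/cell, then given serial drug dilutions. MTT added after 7 days. Antiviral effect taken from A₅₇₀ of infected cells compared with A₅₇₀ of uninfected drug-free cells. Concentrations tested up to 100 μM.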

MT2 [6] = test: Antiviral activity against HIV-1(HTLV-III B) in MT-2 cells at 100 uM; Not active up to 100 uM concentration; format: functional, cell-based; conditions: Homo sapiens; method in brief: as §2

EC50 [1]	EC50 (P388)	EC50 (L1210)	EC50 (CCRF-CEM)	inhibition [2]	inhibition [3]	inhibition [4]	SMILES	inhibition (MT2 [5])	inhibition (MT2 [6])
> 100 µM	> 100 µM	> 100 µM	> 100 µM	–	–	–	Cc1cn([C@@H]2O[C@H](CO)[C@@H](CN)[C@H]2O)c(=O)[nH]c1=O	–	–
–	–	–	–	5%	–	–	Cc1cn([C@@H]2O[C@H](CO)[C@@H](O)[C@@H]2O)c(=O)[nH]c1=O	–	–
> 100 µM	> 100 µM	> 100 µM	> 100 µM	–	–	–	Cc1cn([C@H]2C[C@H](CN=[N+]=[N-])[C@@H](CO)O2)c(=O)[nH]c1=O	inactive	–
> 100 µM	> 100 µM	10 µM	> 100 µM	–	–	–	Cc1cn([C@@H]2O[C@H](CO)[C@@H](CN=[N+]=[N-])[C@@H]2O)c(=O)[nH]c1=O	inactive	–
> 100 µM	> 100 µM	> 100 µM	> 100 µM	5.4%	4%	85.2%	Cc1cn([C@H]2C[C@H](CF)[C@@H](CO)O2)c(=O)[nH]c1=O	–	inactive
> 100 µM	> 100 µM	> 100 µM	> 100 µM	3%	0%	2.6%	Cc1cn([C@@H]2O[C@H](CO)[C@@H](CO)[C@H]2O)c(=O)[nH]c1=O	–	–
> 100 µM	> 100 µM	> 100 µM	> 100 µM	2.5%	4.9%	7%	Cc1cn([C@@H]2O[C@H](CO)[C@@H](CF)[C@H]2O)c(=O)[nH]c1=O	–	inactive
> 100 µM	> 100 µM	> 100 µM	> 100 µM	–	–	–	Cc1cn([C@H]2C[C@H](CN)[C@@H](CO)O2)c(=O)[nH]c1=O	–	–

The remaining lines, values behind:

SMILES	EC50 [1]	EC50 (P388)	EC50 (L1210)	EC50 (CCRF-CEM)	inhibition [2]	inhibition [3]	inhibition [4]	inhibition (MT2 [5])	inhibition (MT2 [6])
Cc1cn([C@@H]2O[C@H](CO)[C@@H](CN)[C@@H]2O)c(=O)[nH]c1=O	> 100 µM	> 100 µM	> 100 µM	> 100 µM	–	–	–	–	–
Cc1cn([C@@H]2O[C@H](CO)[C@@H](CO)[C@@H]2O)c(=O)[nH]c1=O	> 100 µM	> 100 µM	> 100 µM	> 100 µM	0.7%	6.9%	11.7%	–	–
Cc1cn([C@@H]2O[C@H](CO)[C@@H](CF)[C@@H]2O)c(=O)[nH]c1=O	> 100 µM	> 100 µM	> 100 µM	> 100 µM	7.1%	10.9%	13.8%	inactive	–
Cc1cn([C@@H]2O[C@H](CO)[C@@H](CN=[N+]=[N-])[C@H]2O)c(=O)[nH]c1=O	> 100 µM	> 100 µM	> 100 µM	> 100 µM	–	–	–	inactive	–
Cc1cn([C@H]2C[C@H](CO)[C@@H](CO)O2)c(=O)[nH]c1=O	10 µM	5 µM	50 µM	1 µM	3%	0%	59.1%	–	–
